Laboratory results published in ChEMBL document CHEMBL1121854, “New antiarrhythmic agents. 5. alpha-Aminoaceto-2,6-xylidides with functionalized amide alkyl substituents” (J Med Chem, 1981).

How the values were obtained:
Mus musculus [1] = test: Acute CNS toxicity against arrhythmogenic effects of chloroform in mice after sc administration.; format: functional; settings: Central nervous system
Mus musculus [2] = test: Antiarrhythmic activity against arrhythmogenic effects of chloroform in mice after sc administration.; format: functional; settings: Heart
In short: (§1)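 At 20 min they were exposed to chloroform until respiratory arrest, then given a thoracotomy. Leads I and II plus an epicardial ECG were recorded for 30–40 s. Tachycardia was defined as ≥5 s with a ventricular rate >520 beats/min; absence meant protection.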

[3] = Therapeutic index is defined as the ratio of ED50(ataxia)/ED50(protection); settings: read-out: Therapeutic index
In short: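 Ratio of ED50 for ataxia to ED50 for protection against chloroform-induced ventricular tachycardia in mice. Both ED50 values were derived by Berkson's logit chi-square method from percent responders across dose groups.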

Ovis aries [4] = test: Duration of spinal anesthesia at the anal region was measured in sheep at dose 40(mg/kg); format: functional
In short: (§2)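 Sterile solutions held 20 mg/mL base (2%) and 50 mg/mL glucose, made from the salts and adjusted to pH 6.1–6.5 with dilute NaOH. 2 mL was injected intrathecally in sheep. Onset of block was recorded at the anal region and hind-limb digits. Duration of pain block at both sites and of loss of weight support was noted. 5% glucose served as vehicle control.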

Ovis aries [5] = test: Duration of spinal anesthesia at the digits of the hind limbs was measured in sheep at dose 40(mg/kg); format: functional, Hindlimb; in short: as §2
Ovis aries [6] = test: Duration of spinal anesthesia at the weight support was measured in sheep at dose 40(mg/kg); format: functional; in short: as §2
Mus musculus [7] = test: Acute CNS toxicity against arrhythmogenic effects of chloroform in mice after sc administration; format: functional; settings: Central nervous system
Mus musculus [8] = test: Antiarrhythmic activity against arrhythmogenic effects of chloroform in mice after sc administration; format: functional; settings: Heart; in short: as §1
Ovis aries [9] = test: Duration of spinal anesthesia at the anal region was measured in sheep at dose. 40 mg/kg; 50-300; format: functional; in short: as §2
Ovis aries [10] = test: Duration of spinal anesthesia at the digits of the hind limbs was measured in sheep at dose. 40 mg/kg; 0-140; format: functional, Hindlimb; in short: as §2
Ovis aries [11] = test: Duration of spinal anesthesia at the weight support was measured in sheep at dose. 40 mg/kg; 0-165; format: functional; in short: as §2
Ovis aries [12] = test: Onset of spinal anesthesia at the anal region was measured in sheep at dose 40(mg/kg); 5-50; format: functional; in short: as §2
Ovis aries [13] = test: Onset of spinal anesthesia at the digits of the hind limbs was measured in sheep at dose 40 (mg/kg); 5-50
Ovis aries [14] = test: Onset of spinal anesthesia at the anal region was measured in sheep at dose 30(mg/kg); format: functional
Ovis aries [15] = test: Onset of spinal anesthesia at the digits of the hind limbs was measured in sheep at dose 30(mg/kg); format: functional, Hindlimb
Ovis aries [16] = test: Duration of spinal anesthesia at the anal region was measured in sheep at dose.40(mg/kg); format: functional; in short: as §2
Ovis aries [17] = test: Duration of spinal anesthesia at the weight support was measured in sheep at dose.40(mg/kg); format: functional; in short: as §2
Ovis aries [18] = test: Onset of spinal anesthesia at the anal region was measured in sheep at dose 40(mg/kg); format: functional; in short: as §2
Ovis aries [19] = test: Onset of spinal anesthesia at the digits of the hind limbs was measured in sheep at dose 40(mg/kg); format: functional, Hindlimb; in short: as §2
Ovis aries [20] = test: Duration of spinal anesthesia at the digits of the hind limbs was measured in sheep at dose.40(mg/kg); format: functional, Hindlimb; in short: as §2
Ovis aries [21] = test: Duration of spinal anesthesia at the anal region was measured in sheep at dose 10(mg/kg); format: functional
Ovis aries [22] = test: Duration of spinal anesthesia at the digits of the hind limbs was measured in sheep at dose 10(mg/kg); format: functional, Hindlimb
Ovis aries [23] = test: Duration of spinal anesthesia at the weight support was measured in sheep at dose 10(mg/kg); format: functional
Ovis aries [24] = test: Onset of spinal anesthesia at the digits of the hind limbs was measured in sheep at dose 10 (mg/kg); format: functional, Hindlimb
Ovis aries [25] = test: Onset of spinal anesthesia at the anal region was measured in sheep at dose 10(mg/kg); format: functional

Row | SMILES | ED50 (Mus musculus [1]) [µmol/kg] | ED50 (Mus musculus [2]) [µmol/kg] | selectivity ratio [3] | ED50 (Mus musculus [7]) [µmol/kg] | ED50 (Mus musculus [8]) [µmol/kg] | further results
1 | Cc1cccc(C)c1N(CCN)C(=O)CN | 1050 | 390 | 2.7 |  |  | 
2 | OC[C@H]1OC(O)[C@H](O)[C@@H](O)[C@@H]1O (some centres undefined) [DEXTROSE] |  |  |  |  |  | Duration of block (Ovis aries [4]): 0 min; Duration of block (Ovis aries [5]): 0 min; Duration of block (Ovis aries [6]): 0 min
3 | CCOCCN(C(=O)CN(CC)CC)c1c(C)cccc1C | 80 | 60 | 1.3 |  |  | 
4 | CCN(CC)CCN(C(=O)CN1C(=O)c2ccccc2C1=O)c1c(C)cccc1C |  |  | 1 | 10 | 10 | 
5 | CCN(CC)CCN(C(=O)CN)c1c(C)cccc1C | 1130 | 690 | 1.6 |  |  | Duration of block (Ovis aries [9]): 50 min; Duration of block (Ovis aries [10]): 0 min; Duration of block (Ovis aries [11]): 0 min; Onset of block (Ovis aries [12]): 19 min; Onset of block (Ovis aries [13]): 19 min
6 | CCN(CC)CC(=O)Nc1c(C)cccc1C [LIDOCAINE] |  |  |  | 180 | 210 | Onset of block (Ovis aries [14]): 1 min; Onset of block (Ovis aries [15]): 1.4 min
7 | Cc1cccc(C)c1N(CCO)C(=O)CN |  |  | 0.9 | 1080 | 1260 | 
8 | CCN(CC)CC(=O)N(CCN)c1c(C)cccc1C | 560 | 120 | 4.7 |  |  | Duration of block (Ovis aries [16]): 270 min; Duration of block (Ovis aries [17]): 195 min; Onset of block (Ovis aries [18]): 5 min; Onset of block (Ovis aries [19]): 15 min; Duration of block (Ovis aries [20]): 132 min
9 | CCN(CC)CC(=O)N(CCO)c1c(C)cccc1C | 490 | 180 | 2.7 |  |  | 
10 | CCN(CC)CC(=O)N(CC)c1c(C)cccc1C | 210 | 140 | 1.5 |  |  | 
11 | CCN(CC)CCN(C(=O)CN(CC)CC)c1c(C)cccc1C |  |  | 1.3 | 600 | 460 | Duration of block (Ovis aries [16]): 0 min; Duration of block (Ovis aries [17]): 0 min; Duration of block (Ovis aries [20]): 0 min
12 | Cc1cccc(C)c1NC(=O)C(C)N (centres undefined) [TOCAINIDE] |  |  | 1.4 | 760 | 550 | 
13 | CCOCCN(C(=O)CN)c1c(C)cccc1C | 170 | 190 | 0.9 |  |  | 
14 | Cc1cccc(C)c1NC(=O)CN [GLYCINEXYLIDIDE] |  |  | 0.7 | 620 | 840 | 
15 | CCCCNc1ccc(C(=O)OCCN(C)C)cc1 [TETRACAINE] |  |  |  |  |  | Duration of block (Ovis aries [21]): 302 min; Duration of block (Ovis aries [22]): 285 min; Duration of block (Ovis aries [23]): 458 min; Onset of block (Ovis aries [24]): 1.2 min; Onset of block (Ovis aries [25]): 1.13 min
16 | CCCN(C(=O)CN(CC)CC)c1c(C)cccc1C | 150 | 170 | 0.9 |  |  | 
